NR2E3 ag-1 – activates human NR2E3 receptor | CHO-S Gal4-NCOR/VP16-NR2E3 two-hybrid, luciferase | Q9Y5X4 | hit rate 0.35% among 360,000 | inhibition of corepressor binding, % at 3.98 µM | AID 602229;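 active means inhibition above the mean of all tested compounds plus 3 SD, cut at about 70% in these data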;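 further: 0% = DMSO with NR2E3 transfected cells and 100% = cells lacking NR2E3 construct; higher means lower luciferase signal from less NR2E3 corepressor binding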
Target sequence (Q9Y5X4 whole entry, looked up, the tested form may be a part): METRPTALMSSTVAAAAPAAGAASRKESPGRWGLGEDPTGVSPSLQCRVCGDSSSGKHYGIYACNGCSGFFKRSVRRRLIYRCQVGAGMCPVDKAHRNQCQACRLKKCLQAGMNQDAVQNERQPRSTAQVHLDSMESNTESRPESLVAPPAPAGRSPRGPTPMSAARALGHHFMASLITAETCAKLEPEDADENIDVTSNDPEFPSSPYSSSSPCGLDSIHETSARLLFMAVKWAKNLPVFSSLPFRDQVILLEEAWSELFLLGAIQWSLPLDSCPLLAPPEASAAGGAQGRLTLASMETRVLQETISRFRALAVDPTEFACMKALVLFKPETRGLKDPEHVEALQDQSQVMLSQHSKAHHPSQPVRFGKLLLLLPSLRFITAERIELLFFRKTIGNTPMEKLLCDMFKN
PG9 binder – small molecules binding HIV-1 gp120 antibody PG9. TR-FRET gp120-PG9 antibody binding. inhibition, % at 6.7 µM. hit rate 0.43% among 360,000. AID 624416; in the data active means inhibition above about 8.5%
Rev-erbA mod – Rev-erb alpha (human) modulation; P20393; Rev-erbα–FITC-DNA binding, fluorescence polarization, 90 min; activity, % at 10 µM; hit rate 0.79% among 370,000; AID 1259318;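 active means activity above about 14%, limit read from the data; passing the limit was not always enough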;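 further: 0% = DMSO wells with 35 nM protein and 100% = DMSO wells with 750 nM protein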
NR2E3 ag-2 – NR2E3 (human) agonism. GST-NR2E3/biotin-RetCOR TR-FRET, 1536-well. inhibition of corepressor binding, % at 4.78 µM. hit rate 0.12% among 320,000. AID 2300;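 active means percent inhibition above the cutoff of mean plus 3 SD of all tested compounds, set per screening campaign, cut at about 20% in these data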;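 further: 0% = DMSO wells and 100% = biotin wells as full block of FRET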
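System: GST-NR2E3 and biotin-RetCOR proteins; probe or stimulus: 7 nM biotin-RetCOR; doses: compound at 4.8 µM, single dose; schedule: Compound–protein incubation for 5 h at 4 °C; detection: time-resolved FRET; read-out: percent inhibition; controls: biotin wells as high control, 0.6% DMSO wells as low control; format: 1536-well plates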
NR2E3 ag conf – confirmation of human NR2E3 agonists | shares compounds with NR2E3 ag-1 | AID 624378 | CHO-S mammalian two-hybrid NR2E3-NCOR, luciferase luminescence | inhibition, % at 3.98 µM | hit rate 51% among 2,300;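 active means average inhibition above a cutoff equal to the mean inhibition of all tested compounds plus one SD, cut at about 70% in these data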;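 further: 0% = DMSO in NR2E3 cells and 100% = DMSO in cells lacking NR2E3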
VP16 counter – counter-screen for NR2E3 agonists: GAL4-VP16 reporter inhibitors | hit rate 29% among 2,300 | CHO-S GAL4-VP16 luciferase reporter, luminescence | shares compounds with NR2E3 ag-1 | inhibition, % at 3.98 µM | AID 624379;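 active means mean inhibition above a cutoff equal to the average over all tested compounds plus one standard deviation, cut at about 70% in these data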;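 further: luciferase from a UAS reporter driven by GAL4-VP16 transactivation; 0% = DMSO with VP16-transfected cells and 100% = DMSO with cells lacking VP16; higher means less reporter light so more repression of VP16 activity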
PG9 binder conf – PG9 antibody binding, confirmed; inhibition, % at 6.7 µM; hit rate 90% among 1,500; shares compounds with PG9 binder; TR-FRET PG9 antibody binding, biochemical; in the data active means inhibition above about 9%
PGV04 counter – counter-screen for PG9 binders: binding control antibody PGV04 | shares compounds with PG9 binder | TR-FRET PGV04 antibody-gp120 binding, biochemical | inhibition, % at 6.7 µM | hit rate 95% among 1,500 | AID 651604; in the data active means inhibition above about 9.5%
Rev-erbA confirm – Rev-erb alpha (human) modulation, hit confirmation | shares compounds with Rev-erbA mod | AID 1259319 | Rev-erb alpha FITC-DNA binding, fluorescence polarization, 90 min | hit rate 61% among 3,000 | activation, % at 25 µM;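 active means activation at or above a set limit, or at least 3 SD above the negative control mean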;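 further: 0% = 35 nM protein with DMSO and 100% = 750 nM protein high control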
RORg DNA counter – affects RORgamma DNA binding in a Rev-erb alpha counter-screen; shares compounds with Rev-erbA mod; purified RORgamma protein-FITC-DNA binding, fluorescence polarization; IC50, µM; hit rate 8% among 910;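 active means Compounds whose fitted half-maximal concentration for disrupting protein-DNA binding is below 10 micromolar; the record names Rev-erb in its text, so the target is in doubt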
Starred values were filed as active, the others as inactive; . = no result shown. Only some compounds are listed: those with a hit (about 1.4% of all), similar ones and a draw of the others.

SMILES | NR2E3 ag-1 | PG9 binder | Rev-erbA mod | NR2E3 ag-2 | PG9 binder conf | PGV04 counter | others
Cc1ccc(S(=O)(=O)c2c(N)n(CCCO)c3nc4ccccc4nc23)cc1 | 4 | -1 | 2 | 3 | . | .
O=[N+]([O-])c1ccc(N2CCN(C(=S)Nc3ccc(F)cc3)CC2)cc1 | 25 | 1 | 0 | -2 | . | .
CC(C)(C)OC(=O)N1CCC(N[C@@H](Cc2c[nH]c3ccccc23)C(=O)NCCc2c[nH]c3ccccc23)(C(=O)NC2CCCCC2)CC1 | . | . | -1 | . | . | .
Nc1nc2ccc(Cl)cc2cc1C(=O)NCc1ccccc1Br | . | . | -4 | . | . | .
CC(=O)c1cccc(Nc2nc(-c3ccccc3)nc3ccccc23)c1 | -1 | 36* | 26* | 3 | 12* | 22* | Rev-erbA confirm=8
CC12CCC(C(=O)N(CSC(=S)N/N=C\c3ccccc3O)C1=O)C2(C)C (stereo not drawn) | 91* | -2 | 4 | 4 | . | . | NR2E3 ag conf=-8;VP16 counter=-38
COC(=O)c1ccc2nc(Nc3nc4c(F)cc(F)cc4s3)sc2c1 | 58 | 0 | 38* | 1 | . | . | NR2E3 ag conf=29;VP16 counter=-47;Rev-erbA confirm=33*;RORg DNA counter=>40
Cc1cc(C)c2cc(C#N)c(NCCNC(=O)c3ccccc3)nc2c1 | . | 29* | 18* | . | 25* | 32* | Rev-erbA confirm=15*
Cc1cccc(NC(=O)CSc2nc(C)c(CC(=O)c3ccc(Br)cc3)c(C)c2C#N)c1C | -31 | 9.2* | 82* | 8 | 21* | 30* | Rev-erbA confirm=31*
CN[C@@H](CO)C(=O)NC[C@H]1O[C@@H](n2cnc3c(N)ncnc32)[C@H](O)[C@@H]1O | 21 | 1 | 1 | . | . | .
O=c1c2cc(F)ccc2sn1-c1ccc(F)cc1 | 46 | . | . | 1 | . | .
CCSc1nnc(NC(=O)c2csc(C)c2)s1 | -36 | 12* | 17 | 2 | 19* | 31*
COc1cccc(NC(=O)CSc2ncnc3c2oc2ccccc23)c1 | -23 | 69* | 685* | 0 | 75* | 93* | Rev-erbA confirm=749*;RORg DNA counter=>40
Cc1ccc(-c2cnc(C(O)c3ccc(Cl)c(F)c3)[nH]2)cc1 (stereo not drawn) | 49 | . | . | . | . | . | NR2E3 ag conf=49;VP16 counter=34
Cc1c(NC(=O)c2cc3ccccc3o2)cccc1-n1cnnn1 | -33 | 0 | -10 | . | . | .
CCC(C)N(C(=O)c1ccc(CNC(=O)c2cccc(Br)c2)cc1)C(C)CC (stereo not drawn) | . | . | -6 | . | . | .
Cc1ccc(OCC(=O)N2CCN(c3nnc(-c4ccc(C)cc4)c4ccccc34)CC2)cc1 | 12 | 1 | -4 | -1 | . | .
Cc1ccc(Nc2nc3ccccc3nc2-n2nc(C)cc2C)cc1 | -16 | 0 | 4 | 1 | . | .
O=C(Cn1c(=S)[nH]c2ccccc2c1=O)N1CCc2ccccc2C1 | -11 | 32* | 35* | -3 | 33* | 51* | Rev-erbA confirm=23*
CCCSc1ccc2nc(NC(=O)OC)[nH]c2c1 | -63 | 12* | 10 | 1 | 25* | 36*
CCN1/C(=C/c2ccc3cc(C)ccc3[n+]2CC)Sc2cc(C)ccc21 | 90* | -6 | 29* | . | . | . | NR2E3 ag conf=100*;VP16 counter=85*;Rev-erbA confirm=51*;RORg DNA counter=>40
N#C/C(=C/c1ccc(N2CCCCC2)o1)C(=O)Nc1ccc(Cl)cc1 | -83 | -10 | 10 | 0 | . | .
COc1ccc(CC(=O)NCc2nn(-c3ccccc3)nc2C)cc1OC | -16 | -1 | -1 | 2 | . | .
COc1ccc(Cn2c(=O)[nH]c3cc(C(=O)NCc4ccc5c(c4)OCO5)ccc3c2=O)cc1 | 3 | 9.1* | . | 4 | 14* | 18*
O=[N+]([O-])c1ccc(N2CCN(C(=S)Nc3ccc(F)cc3F)CC2)cc1 | 74* | 0 | -4 | 1 | . | . | NR2E3 ag conf=73*;VP16 counter=62
SMILES | NR2E3 ag-1 | PG9 binder | Rev-erbA mod | NR2E3 ag-2 | PG9 binder conf | PGV04 counter | others
CSC1SCC2C(=O)N(C)C(C(C)C)C(=O)OCC(NC(=O)c3cnc4ccccc4n3)C(=O)NC(C)C(=O)N(C)C1C(=O)N(C)C(C(C)C)C(=O)OCC(NC(=O)c1cnc3ccccc3n1)C(=O)NC(C)C(=O)N2C (stereo not drawn) | 103* | 0 | 2 | . | . | . | NR2E3 ag conf=98*;VP16 counter=95*
O=C(Nc1ccc(Br)c2ccccc12)c1ccc2ccccc2c1O | 107* | 36* | 5 | 38* | 31* | 37* | NR2E3 ag conf=99*;VP16 counter=79*
CCC1(O)C(=O)OCc2c1cc1n(c2=O)Cc2cc3cc(O)ccc3nc2-1 (stereo not drawn) | 63 | 19* | 0 | . | 16* | 31* | NR2E3 ag conf=90*;VP16 counter=27
CCCOc1ccc(C(CC(=O)O)NC(=O)c2sc3ccccc3c2Cl)cc1 (stereo not drawn) | 7 | 11* | -1 | 6 | 15* | 21*
CCOC(=O)N1CCN(C(=O)C[C@H]2C[C@@]3(C(=O)OC)C(=C[C@H](C(C)(C)C)O[C@@H]3C)N(Cc3ccccc3)C2=O)CC1 | . | -2 | 2 | . | . | .
CC1CCCCN1C(=O)CSc1nc(C2CC2)nc2c1cnn2-c1ccccc1 (stereo not drawn) | -9 | -2 | 6 | 3 | . | .
COC(=O)[C@]12C[C@H](CC(=O)NCc3ccccc3)C(=O)N(CCC3=CCCCC3)C1=C[C@H](COCc1ccccc1)O[C@@H]2C | . | 0 | -2 | . | . | .
Nc1ccn(C2CCCCO2)c(=O)n1 (stereo not drawn) | -37 | 14* | 3 | . | 6 | 8
COC(=O)[C@]12C[C@H](CC(=O)NCCc3ccccc3OC)C(=O)N(CCc3ccc(OC)c(OC)c3)C1=C[C@H](C(C)(C)C)O[C@@H]2C | . | . | 4 | . | . | .
Cc1ccc(S(=O)(=O)N(CC(=O)Nc2ccccc2C(=O)O)c2cccc(Cl)c2C)cc1 | 90* | 0 | -8 | 0 | . | . | NR2E3 ag conf=98*;VP16 counter=37
O=C(COc1ccc(Br)cc1Br)NC(=S)Nc1cccc(CO)c1 | -12 | -3 | 4 | 0 | . | .
O=S(=O)([N-]c1nc2ccccc2nc1-n1cc[n+](Cc2ccccc2)c1)c1ccc(Cl)cc1 | -10 | 42* | 42* | -1 | 41* | 58* | Rev-erbA confirm=11
O=C1C(=O)N(Cc2cccnc2)C(c2ccccn2)/C1=C(/O)c1ccc(Br)cc1 (stereo not drawn) | -8 | 11* | -3 | 8 | 18* | 23*
Cc1csc(NC(=O)C(Cc2ccccc2)n2cccc2)n1 (stereo not drawn) | -16 | 1 | -5 | 2 | . | .
O=C(CNC(=O)c1sc2ccccc2c1Cl)NCc1cccc(C(F)(F)F)c1 | 18 | 15* | 31* | 7 | 17* | 19* | Rev-erbA confirm=17*
COC(=O)c1c(S(N)(=O)=O)c2ccccc2n1C | -13 | 2 | -4 | 1 | . | .
CCOC(=O)c1sc(=NC(=O)c2ccc(C)cc2)n(C)c1C | -106 | 22* | 20* | -3 | 22* | 53* | Rev-erbA confirm=9
CCn1c2ccccc2c2cc(NC(=O)CSc3nnnn3-c3ccccc3)ccc21 | 70 | 10* | 39* | 1 | 9.2* | 18* | NR2E3 ag conf=54;VP16 counter=21;Rev-erbA confirm=24*

Screening results: PubChem BioAssay, several laboratories
